From ChEMBL document CHEMBL1671759, “Thr202Ala in thyA is a marker for the Latin American Mediterranean lineage of the Mycobacterium tuberculosis complex rather than para-aminosalicylic acid resistance” (2010) come the findings set out here.

Experiment [1] deals with Mycobacterium tuberculosis. Nature of the experiment: Antimicrobial activity against Mycobacterium tuberculosis H37Rv 9679/00 harboring thyA Thr202Ala single nucleotide polymorphism grown in 7H9 broth assessed as decrease in bacterial growth at 0.125 to 2 ug/ml by spectrophotometry. Type of experiment: functional, organism-based. The method in brief:
(§1)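 PAS growth curves in 7H9 broth with OADC (10%) and Tween 80 (0.05%), 37°C, rolling device. PAS was added at OD600 0.1 to 0, 0.13, 0.25, 0.5, 1.0 and 2.0 mg/liter. OD600 was read daily for 9 consecutive days, in triplicate. Curves are means of three independent experiments.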

The test system of experiment [2] is Mycobacterium tuberculosis. Kind of experiment: Antimicrobial activity against Mycobacterium tuberculosis Haarlem 9532/03 harboring thyA Thr202Ala single nucleotide polymorphism grown in Lowenstein-Jensen medium. It is filed as functional. An outline of the steps: (§2)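 PAS MIC by conventional susceptibility testing on Löwenstein-Jensen medium at 0.063, 0.13, 0.25, 0.5 and 1.0 mg/liter PAS. Strains were drawn from the reference collection and cultivated at the Borstel Supranational Reference Laboratory.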

Experiment [3] deals with Mycobacterium tuberculosis. Nature of the experiment: Antimicrobial activity against Mycobacterium tuberculosis LAM 7968/03 harboring thyA Thr202Ala single nucleotide polymorphism grown in Lowenstein-Jensen medium. It is filed as functional. The method in brief: as §2
Experiment [4] deals with Mycobacterium tuberculosis. Nature of the experiment: Antimicrobial activity against Mycobacterium tuberculosis LAM 8885/05 harboring thyA Thr202Ala single nucleotide polymorphism grown in Lowenstein-Jensen medium. Type of experiment: functional. An outline of the steps:
as §2

Experiment [5] relates to Mycobacterium tuberculosis. Nature of the experiment: Antimicrobial activity against Mycobacterium tuberculosis Beijing 1934/03 harboring thyA Thr202Ala single nucleotide polymorphism grown in Lowenstein-Jensen medium. It is filed as functional. The method in brief:
as §2

Experiment [6] concerns Mycobacterium tuberculosis. Nature of the experiment: Antimicrobial activity against Mycobacterium tuberculosis H37Rv 9679/00 harboring thyA Thr202Ala single nucleotide polymorphism grown in Lowenstein-Jensen medium. Type of experiment: functional. An outline of the steps: as §2
In experiment [7] the test system is Mycobacterium tuberculosis. Kind of experiment: Antimicrobial activity against Mycobacterium tuberculosis LAM 7968/03 harboring thyA Thr202Ala single nucleotide polymorphism grown in 7H9 broth assessed as decrease in bacterial growth at 0.125 to 2 ug/ml by spectrophotometry. Type of experiment: functional, organism-based. An outline of the steps:
as §1

Experiment [8] deals with Mycobacterium tuberculosis. Nature of the experiment: Antimicrobial activity against Mycobacterium tuberculosis LAM 8885/05 harboring thyA Thr202Ala single nucleotide polymorphism grown in 7H9 broth assessed as decrease in bacterial growth at 0.125 to 2 ug/ml by spectrophotometry. Type of experiment: functional, organism-based. An outline of the steps:
as §1

For experiment [9], the system named is Mycobacterium tuberculosis. Nature of the experiment: Antimicrobial activity against Mycobacterium tuberculosis Haarlem 9532/03 harboring thyA Thr202Ala single nucleotide polymorphism grown in 7H9 broth assessed as decrease in bacterial growth at 0.125 to 2 ug/ml by spectrophotometry. Type of experiment: functional, organism-based. An outline of the steps:
as §1

The subject of experiment [10] is Mycobacterium tuberculosis. Kind of experiment: Antimicrobial activity against Mycobacterium tuberculosis Beijing 1934/03 harboring thyA Thr202Ala single nucleotide polymorphism grown in 7H9 broth assessed as decrease in bacterial growth at 0.125 to 2 ug/ml by spectrophotometry. It is filed as functional, organism-based. An outline of the steps:
as §1

Structures are written as SMILES. In brackets after ≈: the same amount, converted by molar mass. Activity calls are given as the source filed them. The rule behind the calls is not given here.

For orientation: MIC means the lowest concentration found to suppress growth. Take `Nc1ccc(C(=O)O)c(O)c1` [AMINOSALICYLIC ACID]: the result in experiment [1], in experiment [7], in experiment [8], in experiment [9] and in experiment [10] was Active. Also, the minimum inhibitory concentration (MIC) in experiment [2], in [3], in experiment [4], in experiment [5] and in [6] was 0.5 ng/mL (≈ 3.27 nM) throughout.
